Hits are enriched below; roughly 4.7% of the tested compounds scored in any of these assays.
VIM-2 inh = inhibitors of Pseudomonas aeruginosa VIM-2 metallo-beta-lactamase; inhibition, % at 5.6 µM; purified VIM-2, nitrocefin hydrolysis, epi-absorbance fluorescence; 290,000 tested, 0.89% active;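 active = inhibition above the mean of all tested compounds plus 3 SD, cutoff set per screening run, cut at about 7.5% in these data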;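 also: red hydrolysis product quenches plate fluorescence so inhibitors raise well fluorescence; 0% = enzyme with DMSO and 100% = DMSO without enzyme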
Mdm2 MdmX PPI = human Mdm2/MdmX binding inhibition; O15151+Q00987; SaOS-2 split-luciferase Mdm2/MdmX complementation, luminescence; inhibition, % at 8 µM; 330,000 tested, 3% active; AID 485346;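 active = inhibition of at least 50% at 8 µM in the primary screen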
Target sequence (O15151 whole entry, looked up): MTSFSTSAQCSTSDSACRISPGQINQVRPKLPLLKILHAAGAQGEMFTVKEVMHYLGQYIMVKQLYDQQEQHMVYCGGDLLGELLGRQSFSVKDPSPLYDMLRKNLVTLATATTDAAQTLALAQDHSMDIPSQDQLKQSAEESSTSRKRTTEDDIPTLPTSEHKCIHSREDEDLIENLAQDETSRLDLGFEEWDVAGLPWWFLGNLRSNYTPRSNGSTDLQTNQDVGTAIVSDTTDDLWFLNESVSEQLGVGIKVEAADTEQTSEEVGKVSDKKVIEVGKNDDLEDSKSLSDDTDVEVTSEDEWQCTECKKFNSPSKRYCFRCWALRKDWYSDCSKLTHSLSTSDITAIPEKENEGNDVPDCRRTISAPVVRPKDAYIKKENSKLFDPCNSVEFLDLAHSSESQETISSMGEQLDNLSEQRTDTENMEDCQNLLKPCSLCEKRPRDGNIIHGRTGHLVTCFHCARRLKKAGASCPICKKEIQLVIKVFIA
Target sequence (Q00987 whole entry, looked up): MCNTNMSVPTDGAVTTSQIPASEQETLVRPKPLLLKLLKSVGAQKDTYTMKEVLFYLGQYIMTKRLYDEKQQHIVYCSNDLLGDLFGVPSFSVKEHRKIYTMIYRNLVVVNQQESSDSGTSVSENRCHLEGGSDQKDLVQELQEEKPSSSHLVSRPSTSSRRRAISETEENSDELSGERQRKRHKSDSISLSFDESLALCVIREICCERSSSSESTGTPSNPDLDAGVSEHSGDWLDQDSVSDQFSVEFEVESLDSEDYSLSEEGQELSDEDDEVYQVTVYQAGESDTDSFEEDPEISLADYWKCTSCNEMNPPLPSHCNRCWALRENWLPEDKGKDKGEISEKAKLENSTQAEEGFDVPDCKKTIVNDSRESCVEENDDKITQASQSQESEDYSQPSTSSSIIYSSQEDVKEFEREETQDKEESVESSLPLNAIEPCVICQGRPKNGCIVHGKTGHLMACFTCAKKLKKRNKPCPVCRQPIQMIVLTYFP
IMP-1 inhibitor = blocks Pseudomonas aeruginosa IMP-1 metallo-beta-lactamase | purified IMP-1, nitrocefin hydrolysis, epi-absorbance fluorescence | inhibition, % at 5.6 µM | 290,000 tested, 0.45% active;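 active = inhibition above the mean plus 3 SD of all compounds in the same screening run, cut at about 4.5% in these data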;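 also: 0% = IMP-1 with DMSO and 100% = DMSO wells lacking enzyme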
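System: purified recombinant IMP-1 beta-lactamase. Medium: Zinc- and detergent-supplemented HEPES buffer, pH 7.1. Compound: one 5.6 µM dose […]. Schedule: 15 min preincubation plus 25 min reaction at 25 °C. Technique: Epi-absorbance fluorescence, 480 nm excitation, 530 nm emission.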
Jurkat NFkB inh = inhibitors of the PMA/ionomycin-induced NF-kB reporter in Jurkat cells | inhibition, % at 4 µM | PMA/ionomycin-induced NF-kB luciferase reporter, luminescence | 330,000 tested, 0.53% active; in the data active = inhibition above about 50%
aSyn 5UTR inh = 5' untranslated region of α-synuclein, MLPCN primary screen; inhibition, % (tested at 7.5 µM); AID 1813; alpha-synuclein 5'UTR reporter, inhibitor activity; 300,000 tested, 0.82% active; in the data active = inhibition above about 60%;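 also: H4 neuroglioblastoma cells stably carrying SNCA 5'UTR luciferase fusion; 0% = DMSO wells and 100% = positive control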
697 NFkB inh = inhibitors of the PMA/ionomycin-induced NF-kB reporter in 697 B cells. 697 B-cell NF-kB luciferase reporter, 16 h. inhibition, % at 4 µM. 330,000 tested, 0.33% active. AID 435022; in the data active = inhibition above about 35%
Mdm2-MdmX conf = human Mdm2/MdmX binding inhibition, confirmed; shares compounds with Mdm2 MdmX PPI; luminescent assay; inhibition, % at 8 µM; 10,000 tested, 55% active; AID 489028; in the data active = inhibition above about 40%
Full FLuc ctr = inhibits full-length luciferase, flagging false Mdm2/MdmX hits | inhibition, % at 8 µM | shares compounds with Mdm2 MdmX PPI | SaOS-2 full-length luciferase counterscreen, luminescence | AID 504607 | 6,200 tested, 77% active;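 active = mean inhibition at 8 µM reaching about 37%, which flags the compound as non-specific, limit read from the data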;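 also: p53-null SaOS-2 cells with luciferase driven by a doxycycline-inducible promoter; compound on cells about two nights before reading with doxycycline added after day one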
The depositor's hits bear a star; . = no result given.

SMILES | VIM-2 inh | Mdm2 MdmX PPI | IMP-1 inhibitor | Jurkat NFkB inh | aSyn 5UTR inh | 697 NFkB inh | Mdm2-MdmX conf | Full FLuc ctr
Cc1c(OC(C)C(=O)NCCN2CCOCC2)ccc2c(-c3ccccc3)cc(=O)oc12 (configuration not stated) | 1.2 | 14.8 | -0.6 | -0.5 | 11.0 | -2.6 | . | .
COc1ccc(C)c2sc(N(CCN(C)C)C(=O)c3cccc(N4C(=O)CCC4=O)c3)nc12 | . | -13.3 | . | 0.3 | 7.8 | 16.4 | . | .
COc1cc(C)c(C(=O)CC(=O)c2c(C)cc(OC)cc2C)c(C)c1 | . | 50.7* | . | 28.2 | 72.2* | 1.8 | 16.5 | .
O=C(CSc1ccc(-c2ccco2)nn1)Nc1ccccc1F | -0.1 | 6.5 | -1.1 | 13.5 | 5.6 | -0.6 | . | .
Nn1c(SCC(=O)NCCCc2ccccc2)nnc1-c1cccnc1 | -2.6 | 18.0 | -3.9 | 4.5 | -6.2 | 7.7 | . | .
COc1cc(OC)cc(-c2nnc(SCC(=O)N(Cc3ccccc3)C(C)(C)C)o2)c1 | -4.5 | 40.1 | -3.4 | 1.7 | 12.2 | -35.5 | . | .
C=C(C)CN1CCN(c2c(CCC#N)c(C)c(C#N)c3nc4ccccc4n23)CC1 | -4.7 | 74.2* | -1.5 | -0.6 | 15.5 | -8.9 | 24.1 | .
Cc1cc(C(=O)CN2C(=O)c3ccccc3C2=O)c(C)n1Cc1cccs1 | 1.0 | 67.8* | -0.6 | 1.8 | 43.7 | -187.4 | 67.0* | 102.2*
COc1ccc(Br)cc1S(=O)(=O)NCCCN1CCOCC1 | -0.4 | -7.0 | -4.0 | 9.6 | -2.4 | 4.5 | . | .
CCN(CC)CCCNC(=O)c1cc(-c2ccccc2)c(N2CCCCC2)s1 | -1.9 | 75.5* | -2.7 | 46.8 | -12.8 | -22.3 | 54.5* | 66.1*
COc1cc(C2C(C#N)=C(N)Oc3c2c(-c2ccccc2)nn3-c2ccccc2)cc(OC)c1OC (configuration not stated) | -1.9 | 26.5 | -1.6 | 11.7 | -9.9 | 10.5 | . | .
O=C(N/N=C/c1ccc(O)c(O)c1)c1cccc(S(=O)(=O)N2CCCCC2)c1 | 0.3 | -3.4 | -1.4 | -4.9 | -4.2 | -27.7 | . | .
O=S(=O)(c1ccc(Cl)cc1)N1CCN(Cc2ccc(O)c3ncccc23)CC1 | -2.7 | 76.9* | -1.8 | 9.7 | 77.2* | -4.3 | 67.5* | 25.0
CCN(CC)S(=O)(=O)c1cc(NC(=O)COC(=O)c2c(C)noc2C)ccc1C | . | 15.0 | . | 15.6 | . | 0.6 | . | .
Cn1c(=O)cc(OCCCC(=O)N2CCN(c3ccccc3)CC2)c2ccccc21 | -2.3 | 18.7 | -1.7 | -2.8 | 1.6 | 24.3 | . | .
CSC[C@H](NC(=O)COc1cc2c(c3oc(=O)cc(C)c13)CCC(C)(C)O2)C(=O)O | 0.9 | -3.3 | -3.4 | -12.5 | 0.5 | -3.3 | . | .
CCCCCc1cc(=O)oc2c(C(CCN3CCCCC3)c3ccc(OC)cc3)c(OC)cc(OC)c12 (configuration not stated) | . | 96.4* | . | -1.0 | 31.2 | 11.7 | 31.4 | 44.0*
CCCCN(C)CCNC(=S)Nc1ccc2nc(N3CCN(CC)CC3)cc(C)c2c1 | 2.9 | 73.9* | -3.6 | 3.4 | -27.2 | -7.7 | 36.2 | 51.0*
O=C(COc1c(Br)cc(Br)c2cccnc12)N1CCCCC1 | 2.2 | 5.7 | -3.0 | -2.2 | -22.5 | -0.8 | . | .
CCOC(=O)C(Cc1ccc(NC(=O)/C(=C/c2ccccc2)NC(=O)c2ccccc2)cc1)N1C(=O)c2ccccc2C1=O (configuration not stated) | -5.1 | 51.8* | -2.0 | 17.2 | 18.9 | 20.4 | 19.1 | .
C(=N\Nc1ccc2ccccc2n1)/c1ccc2c(c1)OCCO2 | -0.4 | 68.6* | -1.3 | -72.5 | 108.4* | -98.7 | 79.4* | 98.2*
C=CCc1cccc(/C=N/NC(=O)C(=O)Nc2ccc(C)cc2)c1O | -5.8 | 4.2 | -3.5 | -14.4 | -11.1 | -4.9 | . | .
C[C@@H](c1ccccc1)N1Cc2ccccc2Oc2cc(Br)ccc2S1(=O)=O | . | 5.7 | . | . | . | -1.1 | . | .
Cc1ccnc(NC(=O)CSc2cc(=O)n(C)c3ccccc23)c1 | 0.6 | 82.5* | -3.8 | -31.6 | -22.8 | -56.2 | 75.9* | 126.8*
COc1ccc(CN(CC(O)COCc2ccccc2)S(=O)(=O)c2ccccc2Br)cc1OC (configuration not stated) | . | 29.2 | . | . | . | 5.2 | . | .
SMILES | VIM-2 inh | Mdm2 MdmX PPI | IMP-1 inhibitor | Jurkat NFkB inh | aSyn 5UTR inh | 697 NFkB inh | Mdm2-MdmX conf | Full FLuc ctr
O=C(Cc1ccc(Cl)cc1)Nc1ccc(-c2nnc(-c3ccco3)o2)cc1 | 0.1 | 53.9* | -2.6 | -19.7 | -26.5 | -24.2 | 10.4 | .
Cc1ccc(-c2nn3c(C)nnc3c3ccccc23)cc1S(=O)(=O)NC(C)c1ccccc1 (configuration not stated) | 6.4 | 61.5* | 0.7 | -7.9 | 47.8 | 18.9 | 29.6 | .
O=C(NCC1CCCN1S(=O)(=O)c1cccs1)c1cccc([N+](=O)[O-])c1 (configuration not stated) | . | 11.5 | . | 17.9 | -8.0 | -11.8 | . | .
CC(=O)C(C(c1ccccc1)c1c[nH]c2ccccc12)[N+](=O)[O-] (configuration not stated) | -3.0 | 52.6* | -1.1 | 6.8 | -29.8 | -18.3 | 60.6* | 56.9*
COc1ccc(OC)c(/C=C/c2[nH]c(=O)[nH]c(=O)c2[N+](=O)[O-])c1 | 0.8 | 26.9 | -2.1 | 6.4 | -12.1 | -3.7 | . | .
CCCN(CCC)C(=S)NC(=O)c1ccc(-c2ccccc2)cc1 | -1.8 | 55.2* | -2.4 | 7.6 | 18.5 | 14.7 | 25.6 | .
COc1ccc(/C=N/NC(=O)c2cccc(NC(C)=O)c2)c(OC)c1 | -1.9 | 6.0 | -1.2 | -9.8 | 23.2 | 11.1 | . | .
COc1cc(/C=N/Nc2nc(-c3ccc(S(=O)(=O)N(C)C)cc3)cs2)ccc1O | -1.6 | 82.4* | -5.0 | -2.2 | -77.8 | -4.6 | 56.4* | 81.3*
Cc1cc2nc(NCCCO)n(CC(=O)c3cc(C(C)(C)C)c(O)c(C(C)(C)C)c3)c2cc1C | . | 97.9* | . | 15.0 | . | 18.2 | 63.5* | 41.0*
COc1ccc2c(c1)C(=O)[C@H](O)[C@@H](c1ccc(OC)c(Br)c1)O2 | 0.9 | 70.7* | -2.1 | -22.1 | 39.2 | 0.1 | -6.4 | .
Cc1ccc(Cl)cc1NC(=O)Nn1cnnc1 | -2.4 | 10.5 | -0.9 | -4.0 | 7.6 | 26.4 | . | .
CCn1cc(C(=O)NCCCO)c(=O)c2cc(F)c(N3CCN(C)CC3)cc21 | 4.2 | 9.5 | -3.8 | -19.2 | -8.3 | -2.3 | . | .
O=c1cc(O)c2sc(Nc3ccc(F)cc3)nc2[nH]1 | -0.6 | 65.7* | -4.1 | 4.5 | -10.7 | -20.4 | 47.5* | 42.5*

Screening data as filed in PubChem.
